We go through 97 compounds from ChEMBL document CHEMBL4513216, “Probing the Open Global Health Chemical Diversity Library for Multistage-Active Starting Points for Next-Generation Antimalarials” (ACS Infect Dis, 2020).

The data set in a line: Toxicity liver stage against HepG2, at 10uM. The following applies: human, HepG2-A16-CD81EGFP cells; read-out: INHIBITION
More on the design: test concentration 10 uM, cell line HepG2-A16-CD81EGFP. The format is cell-based. In short, it runs like this: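 Uninfected HepG2-A16-CD81EGFP cells, 3 × 10^3 per well, 1536-well, plated on prespotted compound at 10 μM final, parasite-free screening media added to match infected plates; puromycin 10 μM positive, DMSO 0.5% negative; run in parallel with 48 h PbLuc assay at 37 °C, 5% CO2; viability by CellTiter-Glo luminescence, normalized to controls.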
Consider `CN1CCN(C(=O)c2cccs2)Cc2ccccc21`, for which the cytotoxicity at 10 µM is -43.9%.
As for `Cc1nc(C(=O)N2CCCC(n3cncn3)C2)cs1` (configuration not stated), the figure is 5.7%; as for `Cc1cc(C(=O)NCC(C)C)nn1C`, -0.971%; as for `CC(=O)Nc1nc(CN2CCCCC2Cn2cncn2)cs1` (configuration not stated), 1.12%.
As for `CC(C)(CNC(=O)Nc1cccc(-c2cccs2)c1)C(N)=O`, the figure is -9.99%.
With `Cc1nc2c(c(N(C)C)n1)CCN(C(=O)CN1CCC(O)CC1)C2` the figure was 3.6%; with `CCOCCCNC(=O)c1nn(CC)cc1Cl`, 2.06%; with `Cc1ccc(C)c(NS(=O)(=O)c2cc3c(c(C(=O)O)c2)OCCO3)c1`, -0.882%.
As for `Cc1cc(-c2cncnc2)nc(C2CCCN2S(C)(=O)=O)n1` (configuration not stated), the cytotoxicity at 10 µM was -6.21%.
With `CN(C)CCCNC(=O)c1cnc(Cc2ccc(F)cc2)s1` the figure was 3.47%; with `CCn1cc(CN2CCN(CC(O)c3cc(C)ccc3C)CC2)c(C)n1` (configuration not stated), 3.41%.
As for `Cc1cnc(CN(C)C2CCN(Cc3nccn3C)C2)o1` (configuration not stated), the figure is -7.03%; as for `COCC(=O)N1CCC(c2cc3n(n2)[C@@H](C(F)(F)F)C[C@@H](C)N3)CC1`, -26.5%; as for `Cc1ccc(-n2nnc(C(=O)O)c2C)c(C)c1`, -0.185%.
As for `CCN(CC)CCSc1nnc(N2CCN(c3ccccc3)CC2)s1`, the figure is -21.9%.
`Cn1c(Nc2ccc(F)cc2)c(C#N)c(=O)n(C)c1=O`: the cytotoxicity at 10 µM was 1.77%.
Regarding `Cc1nc(CN2CCO[C@H]3CN(C(=O)c4cccn4C)C[C@H]32)cs1`, the cytotoxicity at 10 µM was -136%.
As for `CCc1nccn1C1CCCN(C(=O)c2cc(C3CC3)on2)C1` (configuration not stated), the figure is -6.96%.
As for `CCc1nccn1-c1nccnc1C1CCCN(C(=O)COC)C1` (configuration not stated), the figure is -21.5%; as for `O=C(c1cccc2cn[nH]c12)N1CCCC1c1noc(C2CC2)n1` (configuration not stated), -16.8%.
As to `CN(C)C(=O)Cn1c(C2CC2)c(CN2CCOCC2)c2cccnc21`, the cytotoxicity at 10 µM is -3.99%.
As for `CC(C)COCc1cncc2c1CCN(C(=O)c1cscn1)C2`, the figure is -108%.
With `O=C(Cc1c[nH]c2ccccc12)N1CCC(Nc2cccnn2)CC1` the figure was -5.08%; with `CCOCCN1CCN(Cc2nnc(C3CC3)o2)CC1CC` (configuration not stated), -5.67%.
As for `c1cc(CN2CCC(n3cc(CN4CCCC4)nn3)CC2)cs1`, the figure is -6.26%; as for `CCc1c(C)n(CC(=O)OC)c2nc3ccccc3n2c1=O`, 1.44%.
As to `O=C(NCCCN1CCOCC1)c1ccc(-n2ccc3ccccc32)s1`, the cytotoxicity at 10 µM was -3.42%.
On to `CC(C)n1nc(Cn2cccn2)c2c1CN(C1CCOCC1)C2`, for which the cytotoxicity at 10 µM stood at 6.98%.
As for `CC(C)C(=O)Nc1ccc(Sc2nncn2C)c(Cl)c1`, the figure is -1.18%; as for `CN(C)C(=O)COCC1CN(Cc2cccs2)Cc2ncn(C)c21` (configuration not stated), 13.1%; as for `CNS(=O)(=O)c1cccc(CNc2cc(C(F)(F)F)ccn2)c1`, -6.85%.
For the compound `CC1CN(C(=O)Nc2cccc(CN3CCOC3=O)c2)CCO1` (configuration not stated), the cytotoxicity at 10 µM is -7%.
`O=C(c1ccoc1)N1CCOCC2(CCN(Cc3cccs3)C2)C1` (configuration not stated): the cytotoxicity at 10 µM is -2.98%.
With `COc1ccccc1OCCC(=O)NCc1ncc(C)c(OC)c1C` the figure was -3.63%; with `Cc1ccc(S(=O)(=O)NC[C@H]2OC[C@@H](NCc3cccs3)[C@@H]2O)cc1`, -3.24%; with `CCOCCC(=O)NC(Cc1ccc(C)cc1)c1ccccn1` (configuration not stated), -1.55%.
With `COCCC(=O)NCC1CCC(C(c2ccccn2)N(C)C)CC1` (configuration not stated) the figure was 11.5%; with `Cc1n[nH]c(C)c1CCc1n[nH]c(=O)n1Cc1cccs1`, -146%.
As for `CN(C)Cc1ccc(C(=O)N2CCCC(COc3ccc(F)cc3)C2)o1` (configuration not stated), the figure is -12.9%; as for `CC(CO)(NC(=O)Nc1nnc(C(F)F)s1)C1CC1` (configuration not stated), 9.23%.
`CCCC(=O)N1CCCCC1c1nccc(C)n1` (configuration not stated): the cytotoxicity at 10 µM is -21%.
With `O=C(C1CN(CC2CCOCC2)CC12CCOCC2)N1CCOCC1` (configuration not stated) the figure was 7.49%; with `O=C1CCCN1c1cccc(CNCc2nc(-c3ccco3)no2)c1`, 0.379%; with `O=c1ccc(-c2cccs2)nn1CN1CCOCC1`, 5.68%.
As for `CNC(=O)c1cc2c(nc1N(C)C)CCN(c1ncc(C)cn1)CC2`, the cytotoxicity at 10 µM was -119%.
As for `Cc1noc(Cl)c1CC(=O)N1CCCC1Cn1cccn1` (configuration not stated), the figure is -9.76%.
With `CCC(NCc1ccccc1Cl)c1ccccc1OCC(=O)NC` (configuration not stated) the figure was 13.3%; with `CCN1CCC(CNS(=O)(=O)N2CCc3ccccc3C2)C1` (configuration not stated), -15.4%; with `CCN1CCn2c(C)cnc2C12CCN(C(=O)COC)CC2`, 6.5%.
As for `CN1CC2(CCC(C(=O)O)CC2)Oc2ccccc2C1=O` (configuration not stated), the cytotoxicity at 10 µM was determined as 2%.
With `CCN1CC(C(=O)NCc2ccccc2-n2cccn2)CC1=O` (configuration not stated) the figure was 3.2%.
As for `CC(NCc1cccnc1)c1cc2c(cc1Br)OCCO2` (configuration not stated), the figure is 2.46%.
As for `c1csc(-c2noc(CN3CCc4cncnc4C3)n2)c1`, the figure is -9.5%; as for `Cc1[nH]ncc1C(=O)N(CC(C)C)CC(O)c1ccc(F)cc1` (configuration not stated), -1.61%.
Turning to `Cc1nn(Cn2ccc(C(=O)N3CCCC3)n2)c(C)c1Cl`, the cytotoxicity at 10 µM was 0.748%.
With `CCCc1nnc(NCCc2noc(C3CC3)n2)o1` the figure was 0.0902%; with `Cc1cc(Cl)ccc1-n1ncc(C(=O)N(C)CCc2ccccn2)c1N`, -7.3%; with `COc1ccc(OC)c(CNC2CCCc3nc(N(C)C)ncc32)c1` (configuration not stated), -11.2%.
As for `CC(C)NC(=O)c1ccc2c(c1)C1(CCN(C)CC1)C(=O)N2`, the figure is -0.201%; as for `CCc1cccc(N2CCC(NC(=O)c3cc[nH]n3)CC2)c1`, 3.08%.
With `O=C1CCCC2=Nc3nonc3NC(c3cc(Cl)ccc3F)C12` (configuration not stated) the figure was 35.5%; with `COc1ncccc1NC(=O)NCC1CC1`, -2.45%.
`CC[C@H](C)[C@H](NC(=O)Cc1csc(-c2cccc(Cl)c2)n1)C(=O)O`: the cytotoxicity at 10 µM is -7.48%.
As for `CCS(=O)(=O)NCCCNc1cc(N2CCCC2CO)ncn1` (configuration not stated), the figure is 2.2%; as for `CCc1cc(C(=O)N2CCCC2c2nc(C)c(F)c(O)n2)on1` (configuration not stated), 0.626%; as for `O=C(CCSc1ccccc1F)N1CCN(c2cnccn2)CC1`, -51.7%.
As for `Cc1cc(C(=O)NC2CCN(c3nnc(C)c(C)c3C#N)CC2)no1`, the figure is -2.12%; as for `Cc1cnn(CCNCc2ccc(OCc3cscn3)cc2)c1`, -5.48%.
With `O=C(NCCNc1ncccn1)C1CC(=O)N(CC2CC2)C1` (configuration not stated) the figure was -14%; with `CCN1CCO[C@]2(CCC[C@H]2COCc2csc(C)n2)C1`, 0.153%; with `Cc1nc(C2CCCN(C(=O)CN3CCCNC3=O)C2)sc1C` (configuration not stated), 10.4%.
On to `Cc1nc2cc(F)cc(C(=O)N3CCN(CC(C)O)CC3)c2nc1C` (configuration not stated), for which the cytotoxicity at 10 µM is 4.5%.
As for `CN1CC(=O)N(c2cnn(C)c2)CC12CCN(Cc1nccn1C)C2` (configuration not stated), the figure is -15.3%; as for `Cc1c(C2N3CC4(C(C)C)CN2CC(C(C)C)(C3)C4=O)[nH]c(=O)[nH]c1=O` (configuration not stated), 8.71%.
With `CCNC(=O)CC1CC2(CCN(C(C)=O)CC2)c2cc(F)ccc21` (configuration not stated) the figure was 6.83%; with `Cc1ccc2c(c1)OCCCC2NCc1nccn1CC(C)C` (configuration not stated), -0.77%; with `O=S(=O)(N1CCCCC1)N1CCCN(CC2CCCO2)CC1` (configuration not stated), -3.94%.
As for `CCn1nnc2c1C(COC)CN(C(=O)COc1ccccc1)C2` (configuration not stated), the figure is -17.1%; as for `COCC(=O)N1CCc2[nH]c(=O)ccc2C1`, 4.11%; as for `Cc1ccc(CN2CCOC3(CCN(C(=O)C4CCOC4)CC3)C2)cc1` (configuration not stated), 0.933%.
Take `O=C(c1ccncc1)N1CCCC1c1nc(O)cc(-c2ccccn2)n1` (configuration not stated): the cytotoxicity at 10 µM is -9.08%.
As for `Cc1ccc(CN2CCC3(CC2)C(=O)N(CCO)CCN3C)o1`, the figure is -1.63%; as for `Cc1ccc(OC2(C(=O)O)CCN(C(=O)c3ccc(F)cc3)CC2)cn1`, -18.1%; as for `CCC(O)CN1CCN(C(=O)c2cccc3c2OCC(=O)N3)CC1` (configuration not stated), -7.55%.
With `CC[C@H](C)[C@@H](CO)NC(C)Cc1ccc(Cl)cc1` (some centres not stated) the figure was -10.6%; with `CC(=O)N1CCCN(C(=O)c2ccc(=O)n(C)c2)c2ccccc21`, -10.4%; with `O=C(C1CCOC1)N1C[C@@H]2CCN(C(=O)c3cscn3)[C@@H]2C1` (some centres not stated), -2.85%.
With `Cc1ncc(C(=O)N2CC[C@@]3(O)CCN(C(=O)N(C)C)C[C@H]3C2)cn1` the figure was -46.3%; with `CN(c1ccc(C(=O)NCCCN2CCOCC2)c(Cl)c1)S(C)(=O)=O`, -11.2%; with `Nc1cc(C(=O)N2CCC(Oc3cccc(C(F)(F)F)c3)CC2)ccn1`, -7.03%.
On to `CCn1cnnc1CNC(=O)N(C)C(C)c1cccs1` (configuration not stated), for which the cytotoxicity at 10 µM was -15.9%.
With `Cn1cnc2cc(C(=O)NS(=O)(=O)c3ccccc3Cl)ccc21` the figure was -7.43%; with `Cc1cc(CN2CCC(c3cc(Cc4ccccc4)n[nH]3)CC2)[nH]n1`, 7.54%; with `N#Cc1cn(C2CC2)c(=O)n(CC(O)c2ccc(F)cc2)c1=O` (configuration not stated), 2.37%.
With `CS(=O)(=O)NCCCN1CCCC1c1ccccc1` (configuration not stated) the figure was -13.4%.
As for `NC(=O)C1CCN(C(=O)Cn2nc(-c3ccccc3)oc2=O)C1` (configuration not stated), the cytotoxicity at 10 µM was -13%.
With `CCOc1cccc(C(C(=O)O)N(C)Cc2cc(C)no2)c1` (configuration not stated) the figure was 4.64%.
